One may read the IC50 as the concentration needed to halve the response being measured.

The structures appear in SMILES notation.

Experiment [1] concerns the target T1, Acetylcholinesterase (Homo sapiens, UniProt P22303). Kind of experiment: Anticholinesterase activity against erythrocyte acetylcholinesterase (AChE) in humans. The essentials: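 Human red blood cells, freshly collected, were washed five times in isotonic saline, lysed in 0.1 M Na3PO4 pH 7.4 with 0.5% Triton-X, and diluted 1:200. Compounds in half-log dilutions from 0.3 nM were preincubated with enzyme for 30 min at room temperature in pH 8.0 phosphate.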

The target of experiment [2] is T2, Cholinesterase (Homo sapiens, UniProt P06276). Kind of experiment: Anticholinesterase activity against plasma Butyrylcholinesterase (BChE) in humans. It counts as cell-free.
T2 sequence (P06276 whole entry): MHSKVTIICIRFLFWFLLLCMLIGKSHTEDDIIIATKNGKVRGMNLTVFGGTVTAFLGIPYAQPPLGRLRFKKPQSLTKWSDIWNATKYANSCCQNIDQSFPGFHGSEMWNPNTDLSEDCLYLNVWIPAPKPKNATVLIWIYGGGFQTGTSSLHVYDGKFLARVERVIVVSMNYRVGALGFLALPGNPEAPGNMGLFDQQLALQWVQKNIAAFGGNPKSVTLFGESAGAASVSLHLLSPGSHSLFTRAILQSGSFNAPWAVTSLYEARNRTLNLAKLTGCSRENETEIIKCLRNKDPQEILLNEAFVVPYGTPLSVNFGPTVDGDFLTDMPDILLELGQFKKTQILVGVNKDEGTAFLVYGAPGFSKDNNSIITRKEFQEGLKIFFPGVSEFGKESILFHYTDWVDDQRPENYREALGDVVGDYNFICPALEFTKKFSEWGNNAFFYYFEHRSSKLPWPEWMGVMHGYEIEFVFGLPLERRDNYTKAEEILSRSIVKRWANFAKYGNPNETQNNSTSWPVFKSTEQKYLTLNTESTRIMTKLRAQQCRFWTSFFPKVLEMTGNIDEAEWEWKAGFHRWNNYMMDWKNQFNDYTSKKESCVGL
For experiment [3], the target named is T1, Acetylcholinesterase. Kind of experiment: Anticholinesterase activity against erythrocyte acetylcholinesterase (AChE) in humans.(no detectable activity at 3*10e-5 M).
The target of experiment [4] is T2, Cholinesterase. Kind of experiment: Anticholinesterase activity against plasma Butyrylcholinesterase (BChE) in humans.(no detectable activity at 3*10e-5 M). The experiment is classed as cell-free.

T1 sequence (P22303 whole entry): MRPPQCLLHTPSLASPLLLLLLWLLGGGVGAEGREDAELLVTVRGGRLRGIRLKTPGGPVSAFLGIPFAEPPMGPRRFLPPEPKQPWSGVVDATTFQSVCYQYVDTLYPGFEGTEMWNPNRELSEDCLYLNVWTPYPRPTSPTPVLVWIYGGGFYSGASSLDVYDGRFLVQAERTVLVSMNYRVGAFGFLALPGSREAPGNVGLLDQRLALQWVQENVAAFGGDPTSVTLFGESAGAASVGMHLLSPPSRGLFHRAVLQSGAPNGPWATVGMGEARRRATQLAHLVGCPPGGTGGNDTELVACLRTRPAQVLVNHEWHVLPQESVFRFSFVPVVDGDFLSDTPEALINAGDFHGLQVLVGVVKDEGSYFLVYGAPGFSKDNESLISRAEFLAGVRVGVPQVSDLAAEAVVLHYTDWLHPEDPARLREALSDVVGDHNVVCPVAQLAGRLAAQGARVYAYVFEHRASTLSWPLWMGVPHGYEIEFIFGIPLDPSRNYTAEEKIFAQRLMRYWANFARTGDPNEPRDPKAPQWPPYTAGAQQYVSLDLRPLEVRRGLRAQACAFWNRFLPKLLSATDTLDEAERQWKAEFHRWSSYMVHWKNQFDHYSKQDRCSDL

Consider `C[C@]12CCNC1Nc1ccc(OC(=O)Nc3ccccc3)cc12` (stereo not given in full), for which the IC50 at Acetylcholinesterase [1] came to 231 nM; against Cholinesterase [2], 952 nM.

Take `CNC(=O)Oc1ccc2c(c1)[C@]1(C)CCNC1N2` (stereo not given in full): the IC50 against Acetylcholinesterase [1] is 10.9 nM; against Cholinesterase [2], 2.4 nM.

`CN1CC[C@@]2(C)c3cc(O)ccc3N(C)[C@@H]12`: the IC50 entry at Acetylcholinesterase [3] and against Cholinesterase [4] was “No detectable activity” in each case.

On to `CN1CC[C@@]2(C)C3=CC(=O)C(=O)C=C3N(C)C12` (stereo not given in full), for which the IC50 result at Acetylcholinesterase [3] and against Cholinesterase [4] was “No detectable activity” in each case.

Turning to `C[C@]12CCN(Cc3ccccc3)C1N(Cc1ccccc1)c1ccc(OC(=O)Nc3ccccc3)cc12` (stereo not given in full), the IC50 entry on Acetylcholinesterase [3] and against Cholinesterase [4] was “No detectable activity” in each case.

On Cholinesterase [2], `C[C@@]12CCNC1Nc1ccc(OC(=O)Nc3ccccc3)cc12` (stereo not given in full) showed an IC50 of 897 nM.

For the molecule `CNC(=O)Oc1ccc2c(c1)[C@@]1(C)CCN(Cc3ccccc3)C1N2Cc1ccccc1` (stereo not given in full), the IC50 against Acetylcholinesterase [1] was determined as 3560 nM; on Cholinesterase [2], 776 nM.

Turning to `CNC(=O)Oc1ccc2c(c1)[C@@]1(C)CCNC1N2` (stereo not given in full), the IC50 was determined as 1490 nM against Acetylcholinesterase [1] and 237 nM at Cholinesterase [2].

With `CNC(=O)Oc1ccc2c(c1)[C@]1(C)CCN(Cc3ccccc3)C1N2Cc1ccccc1` (stereo not given in full), the IC50 on Acetylcholinesterase [1] is 1090 nM; against Cholinesterase [2] it was 8.1 nM.

Consider `CN1c2ccc(OC(=O)Nc3ccccc3)cc2[C@]2(C)CCNC12` (stereo not given in full), for which, on Cholinesterase [2], the IC50 was 612 nM.

Turning to `C[C@@]12CCN(Cc3ccccc3)C1N(Cc1ccccc1)c1ccc(OC(=O)Nc3ccccc3)cc12` (single isomer, unassigned; (-)), the values for the IC50 on Acetylcholinesterase [1] and at Cholinesterase [2] were 41100 nM and 513 nM, respectively.
